Laboratory results taken from ChEMBL document CHEMBL2321654, “Design, modification and 3D QSAR studies of novel naphthalin-containing pyrazoline derivatives with/without thiourea skeleton as anticancer agents” (Bioorg Med Chem, 2013).
Activity calls are given as the source filed them. No cut-off for these calls is given here.

Tests used:
[1] = molecular target: Receptor tyrosine-protein kinase erbB-2 (Homo sapiens, UniProt P04626); assay: Inhibition of human recombinant HER-2 cytoplasmic domain (676 to 1245) autophosphorylation after 1 hr
Outline: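 His6-tagged HER-2 expressed in Sf-9 cells (3-day infection), purified by Ni-NTA at 4 °C. Enzyme (12.5 ng) preincubated with compound 10 min at room temperature, then 0.1 mM ATP-50 mM MgCl2 with MnCl2, Na3VO4 and DTT buffer added for 1 h. Autophosphorylation read by europium anti-phosphotyrosine DELFIA time-resolved fluorescence (ex 340/em 615 nm). Controls with and without ATP-MgCl2; triplicate.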

A549 = assay: Antiproliferative activity against human A549 cells after 24 hrs by MTT assay; assay type: functional; settings: A549, 24 h
Outline: (§1)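 MCF-7 and A549 cells grown in DMEM/10% FBS, 5% CO2, 37 °C; seeded at 1000 cells/well and left 24 h to reattach. Compound stocks 20 mM in DMSO, diluted in medium; 3-fold serial dilutions gave final […]. Exposure 24 h at 37 °C, then MTT read-out at 590 nm. GI50 calculated from absorbance.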

MCF7 = assay: Antiproliferative activity against human MCF7 cells after 24 hrs by MTT assay; assay type: functional; settings: MCF7, 24 h; outline: as §1
[2] = molecular target: T1, Epidermal growth factor receptor (Homo sapiens, UniProt P00533); assay: Inhibition of recombinant EGFR cytoplasmic domain (645 to 1186) (unknown origin) autophosphorylation after 1 hr
T1 sequence (P00533 whole entry, the tested form may be a part): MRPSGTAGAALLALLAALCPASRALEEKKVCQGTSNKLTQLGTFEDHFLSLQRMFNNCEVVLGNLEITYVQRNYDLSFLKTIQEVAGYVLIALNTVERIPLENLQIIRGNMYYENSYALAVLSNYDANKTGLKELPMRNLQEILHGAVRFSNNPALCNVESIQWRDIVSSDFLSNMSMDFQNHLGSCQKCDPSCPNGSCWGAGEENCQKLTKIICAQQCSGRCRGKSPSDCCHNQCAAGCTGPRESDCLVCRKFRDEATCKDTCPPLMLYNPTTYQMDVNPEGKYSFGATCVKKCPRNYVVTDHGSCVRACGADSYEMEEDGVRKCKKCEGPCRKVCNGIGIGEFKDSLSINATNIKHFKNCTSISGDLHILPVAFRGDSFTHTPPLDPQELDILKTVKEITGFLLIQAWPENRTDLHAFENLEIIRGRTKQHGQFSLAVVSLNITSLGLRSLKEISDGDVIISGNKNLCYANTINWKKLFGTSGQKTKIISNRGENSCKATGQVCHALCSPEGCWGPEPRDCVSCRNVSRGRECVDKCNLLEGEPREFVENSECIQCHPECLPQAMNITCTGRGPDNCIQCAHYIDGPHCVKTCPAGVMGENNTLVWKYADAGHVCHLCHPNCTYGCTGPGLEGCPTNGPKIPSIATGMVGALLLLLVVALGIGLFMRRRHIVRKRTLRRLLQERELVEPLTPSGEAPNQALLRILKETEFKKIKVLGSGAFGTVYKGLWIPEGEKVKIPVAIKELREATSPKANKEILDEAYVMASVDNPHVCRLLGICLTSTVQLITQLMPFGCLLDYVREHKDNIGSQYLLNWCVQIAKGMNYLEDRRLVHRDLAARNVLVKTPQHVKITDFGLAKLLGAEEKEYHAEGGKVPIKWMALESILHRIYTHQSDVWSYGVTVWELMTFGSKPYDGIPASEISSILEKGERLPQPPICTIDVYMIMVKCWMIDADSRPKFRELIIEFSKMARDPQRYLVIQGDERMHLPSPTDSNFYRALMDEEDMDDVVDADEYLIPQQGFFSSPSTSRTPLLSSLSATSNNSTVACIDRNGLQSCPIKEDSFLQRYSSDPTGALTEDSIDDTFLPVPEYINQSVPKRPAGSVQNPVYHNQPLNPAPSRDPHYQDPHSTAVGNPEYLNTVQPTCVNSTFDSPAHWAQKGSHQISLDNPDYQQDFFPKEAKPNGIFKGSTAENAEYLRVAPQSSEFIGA

[3] = molecular target: Vascular endothelial growth factor receptor 2 (Homo sapiens, UniProt P35968); assay: Inhibition of VEGFR-2 (unknown origin) using gastrin as substrate after 1 hr by fluorescence assay
Chain of Vascular endothelial growth factor receptor 2 (P35968 whole entry, the tested form may be a part): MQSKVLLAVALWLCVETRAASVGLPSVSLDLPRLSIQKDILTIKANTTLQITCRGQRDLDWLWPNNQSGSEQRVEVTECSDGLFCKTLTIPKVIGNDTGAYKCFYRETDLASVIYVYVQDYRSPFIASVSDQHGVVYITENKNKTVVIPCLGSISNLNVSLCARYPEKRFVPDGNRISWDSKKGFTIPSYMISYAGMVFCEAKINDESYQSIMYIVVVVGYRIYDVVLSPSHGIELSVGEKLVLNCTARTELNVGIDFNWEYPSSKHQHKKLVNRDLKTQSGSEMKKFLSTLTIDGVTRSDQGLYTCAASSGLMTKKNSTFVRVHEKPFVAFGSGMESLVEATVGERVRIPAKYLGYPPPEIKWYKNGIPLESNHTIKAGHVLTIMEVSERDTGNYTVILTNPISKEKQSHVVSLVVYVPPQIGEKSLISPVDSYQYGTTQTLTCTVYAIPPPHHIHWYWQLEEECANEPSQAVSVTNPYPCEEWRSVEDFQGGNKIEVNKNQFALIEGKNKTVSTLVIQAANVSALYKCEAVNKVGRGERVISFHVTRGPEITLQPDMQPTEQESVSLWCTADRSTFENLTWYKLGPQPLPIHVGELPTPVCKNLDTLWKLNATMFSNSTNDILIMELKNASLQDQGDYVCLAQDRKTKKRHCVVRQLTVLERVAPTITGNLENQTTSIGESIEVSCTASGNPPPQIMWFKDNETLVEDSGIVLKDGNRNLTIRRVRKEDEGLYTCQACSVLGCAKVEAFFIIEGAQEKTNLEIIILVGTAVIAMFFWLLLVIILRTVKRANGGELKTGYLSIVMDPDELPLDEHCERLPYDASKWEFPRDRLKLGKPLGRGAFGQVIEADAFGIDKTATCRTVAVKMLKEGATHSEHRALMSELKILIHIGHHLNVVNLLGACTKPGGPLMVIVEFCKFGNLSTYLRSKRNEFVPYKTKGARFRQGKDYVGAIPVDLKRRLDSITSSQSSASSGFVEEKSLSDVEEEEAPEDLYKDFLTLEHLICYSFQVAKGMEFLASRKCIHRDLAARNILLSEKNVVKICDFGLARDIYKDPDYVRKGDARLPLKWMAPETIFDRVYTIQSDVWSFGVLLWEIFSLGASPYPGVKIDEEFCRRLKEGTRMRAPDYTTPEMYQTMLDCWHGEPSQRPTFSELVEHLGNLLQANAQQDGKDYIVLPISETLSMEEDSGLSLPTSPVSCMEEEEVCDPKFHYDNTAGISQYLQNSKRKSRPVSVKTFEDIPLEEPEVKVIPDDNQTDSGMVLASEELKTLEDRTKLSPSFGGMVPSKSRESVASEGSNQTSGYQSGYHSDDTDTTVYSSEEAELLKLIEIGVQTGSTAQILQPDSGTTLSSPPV
Outline: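 Phosphorylated or nonphosphorylated VEGFR-2 kinase domain, 5 nM, incubated with compound (10-point titration, 4 to 0.1 µM) and 1 µM gastrin substrate in Tris-HCl pH 7.5 with MgCl2, NaCl, EGTA, DTT, orthovanadate and BSA, 30 min at 25 °C. ATP then added to 11.8 µM final for 60 min at room temperature. Eu-anti-phosphotyrosine time-resolved fluorescence read at 665 nm; triplicate.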

Focal adhesion kinase 1 = Focal adhesion kinase 1 (Homo sapiens, UniProt Q05397); assay: Inhibition of human-recombinant full-length FAK after 4 hrs by kinase-Glo-luminescence assay
Chain of Focal adhesion kinase 1 (Q05397 whole entry): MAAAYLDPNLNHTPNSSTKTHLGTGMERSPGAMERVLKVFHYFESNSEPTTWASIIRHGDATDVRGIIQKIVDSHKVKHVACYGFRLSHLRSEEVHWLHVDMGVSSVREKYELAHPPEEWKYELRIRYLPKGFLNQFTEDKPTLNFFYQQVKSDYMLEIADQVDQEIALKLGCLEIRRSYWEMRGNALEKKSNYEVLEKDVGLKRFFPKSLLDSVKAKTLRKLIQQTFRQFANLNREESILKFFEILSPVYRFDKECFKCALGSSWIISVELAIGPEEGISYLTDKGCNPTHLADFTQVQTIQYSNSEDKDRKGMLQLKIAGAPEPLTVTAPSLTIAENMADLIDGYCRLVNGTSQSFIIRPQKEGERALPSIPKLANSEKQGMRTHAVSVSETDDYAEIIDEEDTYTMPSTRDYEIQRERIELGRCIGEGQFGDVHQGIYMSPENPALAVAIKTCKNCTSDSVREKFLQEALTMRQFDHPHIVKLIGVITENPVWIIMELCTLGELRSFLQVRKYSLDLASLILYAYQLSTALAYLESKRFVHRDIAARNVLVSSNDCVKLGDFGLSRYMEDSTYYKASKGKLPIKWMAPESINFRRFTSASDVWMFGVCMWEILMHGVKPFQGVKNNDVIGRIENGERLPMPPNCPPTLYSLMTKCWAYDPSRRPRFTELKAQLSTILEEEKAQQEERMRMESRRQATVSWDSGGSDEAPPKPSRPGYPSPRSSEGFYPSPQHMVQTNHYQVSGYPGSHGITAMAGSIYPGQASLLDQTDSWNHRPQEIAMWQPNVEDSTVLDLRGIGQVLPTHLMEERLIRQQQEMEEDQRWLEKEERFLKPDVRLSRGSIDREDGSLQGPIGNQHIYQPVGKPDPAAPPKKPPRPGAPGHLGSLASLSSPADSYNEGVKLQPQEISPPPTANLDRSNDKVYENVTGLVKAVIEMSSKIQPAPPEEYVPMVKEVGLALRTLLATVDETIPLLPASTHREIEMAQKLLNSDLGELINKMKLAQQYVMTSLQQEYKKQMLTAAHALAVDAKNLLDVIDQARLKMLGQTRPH
Outline: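 Full-length recombinant human FAK incubated with ATP and substrate in kinase buffer, with or without compound, for 4 h at room temperature. Final drug concentrations 100, 30, 10 and 3 µg/mL. Remaining ATP measured by Kinase-Glo luminescence.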

[4] = molecular target: Receptor tyrosine-protein kinase erbB-3 (Homo sapiens, UniProt P21860); assay: Inhibition of human recombinant HER-3 cytoplasmic domain (665 to 1339) autophosphorylation after 1 hr
Chain of Receptor tyrosine-protein kinase erbB-3 (P21860 whole entry, the tested form may be a part): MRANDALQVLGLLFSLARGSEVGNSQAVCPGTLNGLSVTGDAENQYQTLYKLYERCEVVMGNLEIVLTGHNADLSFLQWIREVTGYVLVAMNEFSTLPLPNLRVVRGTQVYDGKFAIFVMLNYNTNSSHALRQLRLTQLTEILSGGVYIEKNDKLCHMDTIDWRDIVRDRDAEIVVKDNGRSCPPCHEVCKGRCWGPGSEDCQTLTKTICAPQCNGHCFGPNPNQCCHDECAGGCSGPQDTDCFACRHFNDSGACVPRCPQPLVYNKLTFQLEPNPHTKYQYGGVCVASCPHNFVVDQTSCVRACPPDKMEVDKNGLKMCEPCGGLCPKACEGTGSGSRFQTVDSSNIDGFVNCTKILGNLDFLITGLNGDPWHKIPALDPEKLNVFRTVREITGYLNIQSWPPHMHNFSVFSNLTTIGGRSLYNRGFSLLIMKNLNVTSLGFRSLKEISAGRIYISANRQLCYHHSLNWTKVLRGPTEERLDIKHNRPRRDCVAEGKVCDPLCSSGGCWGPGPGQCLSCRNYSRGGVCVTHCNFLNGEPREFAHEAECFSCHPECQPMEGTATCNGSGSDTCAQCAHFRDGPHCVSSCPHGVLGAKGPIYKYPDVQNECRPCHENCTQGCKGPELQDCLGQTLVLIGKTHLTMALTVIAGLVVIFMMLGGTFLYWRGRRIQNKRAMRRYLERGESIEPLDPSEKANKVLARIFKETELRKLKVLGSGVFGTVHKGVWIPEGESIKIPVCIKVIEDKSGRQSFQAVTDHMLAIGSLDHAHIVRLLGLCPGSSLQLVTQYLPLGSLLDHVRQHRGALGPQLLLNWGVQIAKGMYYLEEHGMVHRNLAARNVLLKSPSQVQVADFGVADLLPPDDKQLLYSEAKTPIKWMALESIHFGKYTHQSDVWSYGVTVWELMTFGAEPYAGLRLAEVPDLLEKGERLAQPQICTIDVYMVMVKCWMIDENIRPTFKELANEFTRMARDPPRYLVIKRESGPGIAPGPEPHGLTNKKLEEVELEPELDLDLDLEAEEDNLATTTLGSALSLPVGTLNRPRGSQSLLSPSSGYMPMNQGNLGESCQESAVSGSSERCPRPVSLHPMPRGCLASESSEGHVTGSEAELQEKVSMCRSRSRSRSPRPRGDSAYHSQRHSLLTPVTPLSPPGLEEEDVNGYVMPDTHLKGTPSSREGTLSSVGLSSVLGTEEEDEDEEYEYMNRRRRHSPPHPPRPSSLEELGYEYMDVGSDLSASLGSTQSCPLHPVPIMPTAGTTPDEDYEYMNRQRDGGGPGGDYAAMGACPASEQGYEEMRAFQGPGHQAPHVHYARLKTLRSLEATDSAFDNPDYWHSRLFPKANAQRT
Outline: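 HER-3 cytoplasmic domain (aa 665–1339) from 1.8 Kb human cDNA. Assayed by the same DELFIA autophosphorylation procedure as EGFR/HER-2: compound preincubated with enzyme, ATP-MgCl2 for 1 h, europium anti-phosphotyrosine time-resolved fluorescence read-out.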

[5] = molecular target: T1, Epidermal growth factor receptor; settings: A549, 0.02 to 0.32 uM
[6] = molecular target: T1, Epidermal growth factor receptor; settings: A549, 0.02 to 0.32 uM; remark: listed apart in the source

| SMILES | IC50 [1] [nM] | GI50 (A549) [nM] | GI50 (MCF7) [nM] | IC50 [2] [nM] | IC50 [3] [nM] | IC50 (Focal adhesion kinase 1) [µM] | IC50 [4] [µM] | inhibition [5] | inhibition [6] |
| --- | --- | --- | --- | --- | --- | --- | --- | --- | --- |
| NC(=S)N1N=C(c2ccc(Cl)cc2)CC1c1ccc2ccccc2c1 (configuration not stated) | 3870 | 260 | 3310 | – | – | – | – | – | – |
| COc1ccc(C2CC(c3ccc(C)c(C)c3)=NN2C(N)=S)cc1 (configuration not stated) | 2770 | 340 | 3790 | – | – | – | – | – | – |
| NC(=S)N1N=C(c2ccc(F)cc2)CC1c1cccc2ccccc12 (configuration not stated) | 10600 | > 50000 | > 50000 | 8250 | – | – | – | – | – |
| c1ccc(C2=NN(c3ccccc3)C(c3cccc4ccccc34)C2)cc1 (configuration not stated) | 3830 | 1980 | 3290 | 2520 | – | – | – | – | – |
| NC(=S)N1N=C(c2ccccc2)CC1c1ccc2ccccc2c1 (configuration not stated) | 5690 | 3210 | 13800 | 3010 | – | – | – | – | – |
| COc1ccc(C2=NN(C(N)=S)C(c3cccc4ccccc34)C2)cc1 (configuration not stated) | 4180 | 170 | 4180 | 160 | 4100 | 13.6 | 55.6 | – | – |
| NC(=S)N1N=C(c2ccc(F)cc2)CC1c1ccc2ccccc2c1 (configuration not stated) | 1750 | 4180 | 880 | 3280 | – | – | – | – | – |
| NC(=S)N1N=C(c2ccc(Cl)c(Cl)c2)CC1c1ccc(O)cc1 (configuration not stated) | 6580 | 33500 | 27600 | – | – | – | – | – | – |
| Cc1ccc(C2=NN(c3ccccc3)C(c3ccc4ccccc4c3)C2)cc1 (configuration not stated) | 1130 | 130 | 390 | 60 | 1560 | 11.5 | 45.3 | – | – |
| COc1ccc(C2=NN(c3ccccc3)C(c3ccc4ccccc4c3)C2)cc1 (configuration not stated) | 1450 | 160 | 550 | – | – | – | – | – | – |
| Clc1ccc(C2=NN(c3ccccc3)C(c3ccc4ccccc4c3)C2)cc1 (configuration not stated) | 1460 | 160 | 530 | 110 | – | – | – | – | – |
| Clc1ccc(C2=NN(c3ccccc3)C(c3ccc4ccccc4c3)C2)cc1Cl (configuration not stated) | 1020 | 110 | 390 | 50 | 1830 | 6.2 | 35.9 | Active | Active |
| COc1ccc(C2=NN(C(N)=S)C(c3ccc4ccccc4c3)C2)cc1 (configuration not stated) | 3280 | 460 | 2120 | 1040 | – | – | – | – | – |
| Fc1ccc(C2=NN(c3ccccc3)C(c3ccc4ccccc4c3)C2)cc1 (configuration not stated) | 2010 | 230 | 850 | 300 | – | – | – | – | – |
| c1ccc(C2=NN(c3ccccc3)C(c3ccc4ccccc4c3)C2)cc1 (configuration not stated) | 1890 | 220 | 730 | 240 | – | – | – | – | – |
| COc1ccc(C2=NN(c3ccccc3)C(c3cccc4ccccc34)C2)cc1 (configuration not stated) | 3010 | 160 | 1710 | 100 | 3400 | 10.3 | 40.2 | – | – |

| SMILES | IC50 [1] [nM] | GI50 (A549) [nM] | GI50 (MCF7) [nM] | IC50 [2] [nM] | IC50 [3] [nM] | IC50 (Focal adhesion kinase 1) [µM] | IC50 [4] [µM] | inhibition [5] | inhibition [6] |
| --- | --- | --- | --- | --- | --- | --- | --- | --- | --- |
| Cc1ccc(C2=NN(c3ccccc3)C(c3cccc4ccccc34)C2)cc1 (configuration not stated) | 1910 | 190 | 740 | 200 | – | – | – | – | – |
| Fc1ccc(C2=NN(c3ccccc3)C(c3cccc4ccccc34)C2)cc1 (configuration not stated) | 3590 | 490 | 2680 | 1070 | – | – | – | – | – |
| NC(=S)N1N=C(c2ccc(Cl)cc2)CC1c1cccc2ccccc12 (configuration not stated) | 5460 | 380 | 11200 | – | – | – | – | – | – |
| NC(=S)N1N=C(c2ccc(Br)cc2)CC1c1cccc2ccccc12 (configuration not stated) | 9150 | 49100 | > 50000 | 5680 | – | – | – | – | – |
| Clc1ccc(C2=NN(c3ccccc3)C(c3cccc4ccccc34)C2)cc1 (configuration not stated) | 3070 | 330 | 1820 | 680 | – | – | – | – | – |
| C#Cc1cccc(Nc2ncnc3cc(OCCOC)c(OCCOC)cc23)c1 [ERLOTINIB] | – | 30 | 80 | – | – | – | – | – | – |
| Brc1ccc(C2=NN(c3ccccc3)C(c3ccc4ccccc4c3)C2)cc1 (configuration not stated) | 1280 | 360 | 480 | 710 | – | – | – | – | – |
| Cc1ccc(C2=NN(C(N)=S)C(c3ccc4ccccc4c3)C2)cc1 (configuration not stated) | 1040 | 270 | 390 | 520 | 2100 | 28.7 | 63.2 | – | – |
| Cc1ccc(C2=NN(C(N)=S)C(c3cccc4ccccc34)C2)cc1 (configuration not stated) | 6680 | 1210 | 29100 | 2060 | – | – | – | – | – |
| NC(=S)N1N=C(c2ccc(Br)cc2)CC1c1ccc2ccccc2c1 (configuration not stated) | 1210 | 230 | 440 | 350 | – | – | – | – | – |
| Brc1ccc(C2=NN(c3ccccc3)C(c3cccc4ccccc34)C2)cc1 (configuration not stated) | 2320 | 250 | 1030 | 490 | – | – | – | – | – |
| NC(=S)N1N=C(c2ccc(Cl)c(Cl)c2)CC1c1cccc2ccccc12 (configuration not stated) | 6840 | 180 | 33100 | 210 | – | – | – | – | – |
| NC(=S)N1N=C(c2ccccc2)CC1c1cccc2ccccc12 (configuration not stated) | 7240 | 1440 | 44500 | 2230 | – | – | – | – | – |
| Clc1ccc(C2=NN(c3ccccc3)C(c3cccc4ccccc34)C2)cc1Cl (configuration not stated) | 1980 | 200 | 810 | 140 | – | – | – | – | – |
| NC(=S)N1N=C(c2ccc(Cl)c(Cl)c2)CC1c1ccc2ccccc2c1 (configuration not stated) | 880 | 310 | 350 | 660 | 3200 | 9.9 | 51.7 | – | – |
